Compound activity deposited in PubChem by several laboratories.
Insulin prom up: insulin promoter activators in MIN6 cells, imaging, high-content screening, mouse beta cells; MIN6 insulin promoter-GFP reporter; stronger effect = higher value; z-score at 5 µM; actives 0.3% (n = 190,000); AID 1625, 2009;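 active = z-score above 3 at 5 µM with at least 500 cells counted in the well; inconclusive = wells under 500 cells, flagged as cytotoxic or low count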
Autophagy mod: autophagy modulators in MEF cells, primary screen, imaging, high-content, MEF GFP-LC3; actives 0.98% (n = 190,000); MEF GFP-LC3 puncta imaging; test concentration mostly 10 µM; calls only at 10 µM (by protocol); AID 463193, 2010;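 active = percentage of spot-positive cells more than 3 SD above its plate mean, without a fluorescence outlier flag or 80% toxicity; inconclusive = no clear call, values can overlap the other calls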;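 note: spot-positive cell cutoff set from DMSO-treated cells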
SKKanGAS inh: S. pyogenes SKKanGAS growth inhibitors in kanamycin, primary screen, streptokinase expression inhibitor project, SKKanGAS strain, BacTiter-Glo luminescence; 6 h; inhibition, % at 7.5 µM; actives 1.3% (n = 300,000); AID 1662, 2009;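 active = mean replicate score, as percent of positive control median, at least 50; inconclusive = mean below 50 but one replicate at or above 50; inactive = mean and every replicate below 50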;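 note: strain carries kanamycin resistance gene driven by streptokinase promoter and grows in 40 µg/ml kanamycin; loss of luminescence reflects streptokinase promoter inhibition or plain growth inhibition; 0% = median of DMSO wells and 100% = positive control at its reference dose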
Rad51 HR inh: human RAD51 strand exchange inhibitors, primary screen, biochemical, fluorescence | AID 1385, 2008 | hRad51 DNA strand exchange, fluorescence dequenching | inhibition, % at 10 µM | actives 0.085% (n = 200,000);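 active = inhibition above 40% at the single screening dose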;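 note: 0% = DMSO control wells and 100% = blanks with heterologous ssDNA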
Target sequence (Q06609 whole entry, looked up): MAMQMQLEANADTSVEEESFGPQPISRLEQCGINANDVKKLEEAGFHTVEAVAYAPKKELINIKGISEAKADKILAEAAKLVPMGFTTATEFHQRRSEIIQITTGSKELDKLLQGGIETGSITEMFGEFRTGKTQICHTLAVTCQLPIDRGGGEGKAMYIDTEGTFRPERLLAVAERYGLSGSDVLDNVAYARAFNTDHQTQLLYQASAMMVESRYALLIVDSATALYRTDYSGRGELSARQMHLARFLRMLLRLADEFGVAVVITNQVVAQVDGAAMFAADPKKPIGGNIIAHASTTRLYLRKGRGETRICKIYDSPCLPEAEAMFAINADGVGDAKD
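Test system: preformed human Rad51 ssDNA filaments; also added: Donor/quencher-labelled 47-bp dsDNA substrate; doses: 10 µM final, single point; times: 37 °C 15-min filament assembly, 30-min compound preincubation, 15-min exchange; detection: FRET fluorescence dequenching, excitation 485 nm, emission 520 nm; read-out basis: Fluorescence-based percent inhibition, control- and blank-normalised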
WT yeast gro inh: growth inhibition of WT strain, primary screen, mitochondrial fusion inhibitor project, WT and mutant strains, chemical genetic; AID 1362, 2008; inhibition, % at 10 µM; mitochondrial fusion phenotypic screen; actives 2.1% (n = 190,000); in the data active = inhibition above about 58%; tested in S. cerevisiae
KCC2 mod: KCC2 cotransporter modulators, thallium flux, primary screen, cell-based, HEK293 KCC2, FluoZin-2 fluorescence, MLSMR; KCC2 cells, thallium flux FluoZin-2 fluorescence; B-score of Tl+ flux slope (higher = more flux/activation; lower = inhibition) at 10 µM; actives 2.2% (n = 190,000); Solute carrier family 12 member 5 (Homo sapiens), Q9H2X9;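 active = thallium flux slope and its plate-corrected score both differing from the plate sample mean at a set confidence after two filtering rounds, in either direction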;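 note: slope of fluorescence scaled to starting intensity during 10 to 20 s after thallium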
KCC2 secondary: KCC2 modulators in sodium-free buffer, confirmation, cell-based, HEK293 KCC2, thallium flux, secondary assay. shares compounds with KCC2 mod. FluoZin2 fluorescence; stronger effect = higher value. normalised thallium flux (F/F0 slope) at 10 µM. actives 15% (n = 3,700);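 active = thallium flux slope above the same plate's solvent-only control mean plus 3 SD; inconclusive = the two replicate wells disagree; inactive = no significant difference from solvent-only control wells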
KCC2 bumet counter: thallium flux persisting under bumetanide in KCC2 cells, confirmation, counter-screen for KCC2 modulator project, cell-based, HEK293 KCC2, FluoZin2, secondary assay 3; shares compounds with KCC2 mod; HEK293-KCC2 + bumetanide/ouabain; stronger effect = higher value; normalized thallium flux at 10 µM; actives 49% (n = 3,700);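 active = thallium entry rate above the same plate's blocked-transporter control wells by more than 3 SD; inconclusive = the two repeat wells disagree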;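 note: raw slope of fluorescence over initial fluorescence between 10 and 20 s after thallium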
KCC2 sec2: KCC2 modulators without ouabain present, confirmation, cell-based, HEK293 KCC2, thallium flux, FluoZin2, secondary assay 2 | shares compounds with KCC2 mod | thallium flux FluoZin2 fluorescence; actives lie on both sides; F/F0 rise rate, 10–20 s post-thallium | normalized thallium flux at 10 µM | actives 23% (n = 3,700);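 active = thallium flux slope more than 3 SD above or below the plate's solvent-only control mean, mostly below; inconclusive = the two repeat wells disagreed; inactive = no significant shift from solvent-only controls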;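 note: raw slope with 0.1% DMSO as baseline and bumetanide as block control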
HEK counter1: thallium flux modulation in parental HEK cells, confirmation, counter-screen for KCC2 modulator project, cell-based, counterscreen 1 | shares compounds with KCC2 mod | HEK293 parental cells, thallium flux FluoZin2, ouabain; baseline-ratio fluorescence slope, 10–20 s after thallium | thallium flux rate (normalised fluorescence) at 10 µM | actives 46% (n = 3,700);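 active = thallium flux rate significantly above the same plate's solvent-only control wells, beyond their mean plus 3 SD; inconclusive = the two replicate wells gave conflicting results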
KCC2 retest ouab: KCC2 inhibitors and activators, ouabain retest, confirmation, HEK-KCC2 cells; shares compounds with KCC2 mod; AID 1717, 2009; actives 48% (n = 3,700); HEK293-KCC2, thallium flux FluoZin2 fluorescence; bidirectional: low = inhibitor, high = activator; raw Tl+ flux slope (below DMSO = inhibition, above = activation) at 10 µM;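 active = thallium flux slope beyond 3 SD from same-plate DMSO control mean in most replicates, usually higher, sometimes lower; inconclusive = repeat tests gave conflicting results; inactive = no significant difference from controls in most replicates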;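 note: slope of initial-normalized fluorescence between seconds 10 and 20 after thallium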
HEK counter2: native HEK Tl+ uptake effects, second counter-screen – HEK cells, counterscreen 2, counter-screen for KCC2 modulator project, confirmation; shares compounds with KCC2 mod; HEK293 parental, thallium flux FluoZin-2 fluorescence slope; thallium flux slope at 10 µM; actives 33% (n = 3,700); AID 1718, 2009;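 active = thallium flux slope above the same plate's solvent-control mean plus 3 SD in both duplicate wells; inconclusive = duplicate wells that disagreed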;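 note: run without ouabain in cells lacking the KCC2 cotransporter; slope of fluorescence scaled to its starting value between 10 and 20 s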
Numbers without * were called inactive; i = inactive; ? = inconclusive; / = no result shown; + = active, no number. Most compounds without a hit are left out; they make up all but 4.2% or so of the library.

SMILES	Insulin prom up	Autophagy mod	SKKanGAS inh	Rad51 HR inh	WT yeast gro inh	KCC2 mod	KCC2 secondary	KCC2 bumet counter	KCC2 sec2	HEK counter1	KCC2 retest ouab	HEK counter2
Fc1c(F)c(F)c(N=Cc2ccc3ncccc3c2)c(F)c1F	0.11	i	-2	-10	7	0.56	/	/	/	/	/	/
O=C1c2cccnc2C(=O)N1Cc1ccc(S(=O)(=O)N2CCOc3ccccc32)cc1	/	/	1	/	/	/	/	/	/	/	/	/
CN1CCC(OC(c2ccccc2)c2ccccc2)CC1	/	i	0	2	-1	4.7*	0.0099	0.0069	0.03	?	0.022	0.0097
O=C(Oc1cc(=O)n2ccccc2n1)c1ccccc1	0.46	i	-5	4	-14	-4.3*	0.012*	0.0074	0.028	0.0056*	0.021	0.0095
O=C(O)C(CCCCNS(=O)(=O)c1ccc(F)cc1)NS(=O)(=O)c1ccc(F)cc1 (centres undefined)	/	/	3	/	/	/	/	/	/	/	/	/
CC(=O)c1c(N2CCN(C)CC2)nc(=S)n(Cc2ccccc2)c1C	/	i	-2	1	-3	0.14	/	/	/	/	/	/
O=C1NC(=S)S/C1=C/c1ccc(Oc2cnccn2)cc1	-1.7	i	10	3	-3	/	0.012*	0.038*	0.029	0.012*	0.037*	?
CCc1cccc(NC(=O)c2cccc3c2C(=O)N(C2CCCCC2)C3)c1	/	/	4	/	/	/	/	/	/	/	/	/
NC(=O)c1cccc(C(N)=O)n1	0.48	i	-4	-2	-14	1.5	/	/	/	/	/	/
CCOc1ccccc1NC(=O)CSc1nccn1-c1ccccc1	0.05	i	12	/	25	-4.8*	0.017	?	0.025*	0.0046*	0.013*	0.0071*
Cc1ccc(S(=O)(=O)N2CCCC2CNC(=O)C(=O)Nc2ccc(F)cc2)cc1 (centres undefined)	/	/	0	/	/	/	/	/	/	/	/	/
Cc1ccc(-c2nc3ccccc3c(=O)n2O)cc1	/	/	15	/	/	/	/	/	/	/	/	/
CCOC(=O)c1oc2nc3c(cc2c1N)CCCC3	-0.21	/	-17	11	/	-0.031	/	/	/	/	/	/
CCc1ccc(NC(=O)COC(=O)CCc2nc3cc(S(=O)(=O)N(CC)CC)ccc3n2C)cc1	-0.57	i	2	-13	14	-0.19	/	/	/	/	/	/
CSc1nsc(/C=C/Nc2ccc(C)c(C)c2)c1C#N	0.33	i	9	-116	1	-0.29	/	/	/	/	/	/
N#C/C(=C(/O)c1ccccc1F)c1nc2cc(C(F)(F)F)ccc2s1	-0.51	i	11	/	16	-1.2	/	/	/	/	/	/
CC(C)Cn1c(N)c(C(=O)CSc2ncnc3sc4c(c23)CCCC4)c(=O)n(C)c1=O	/	i	42	5	-9	7.9*	0.018	0.014*	0.031	0.014*	0.021*	0.014*
C/C(=N\NC(=O)c1cc(-c2cccs2)nc2ccccc12)c1ccccn1	-6.2	+	90*	8	38	17*	0.015*	0.044*	0.036	0.06*	0.045*	?
CC(C)Cn1c(=S)[nH]c2cc(Cl)ccc21	1.2	i	-2	2	28	92*	?	0.097*	?	0.083*	0.078*	0.063*
Cc1cccc(NC(=S)N/N=C/C(C)c2ccccc2)c1C (centres undefined)	0.46	i	10	26	19	5.5	/	/	/	/	/	/
CC(C)C(=O)N1CCN(c2ccccc2NC(=S)NC(=O)c2cccs2)CC1	-0.74	i	11	6	3	2.8	0.0063	0.0086*	0.028	0.0091*	0.019	?
COc1ccc(O)c(C(=O)CC(=O)c2ccc(F)cc2)c1	0.42	i	14	-17	-3	23*	?	0.07*	0.035	?	0.054*	?
O=C(N/N=C/c1ccc(-c2cccc(C(F)(F)F)c2)o1)c1ccccc1O	0.1	i	-13	4	7	4.8*	0.0069	0.029*	0.033	0.016*	?	0.019*
S=c1[nH]nc(Nc2cccc3ccccc23)s1	-0.46	/	-1	-3	/	30*	0.0078*	0.023*	0.017*	0.0088*	0.016*	0.0099
COc1ccc(N=Cc2nc(-c3ccco3)oc2O)cc1	/	i	-3	3	-29	-0.81	/	/	/	/	/	/
Cn1nnnc1SCCNCc1ccncc1	0.16	i	-4	6	-10	/	0.0093	0.0072	0.03	?	0.021	0.0095
Cn1cnc([N+](=O)[O-])c1NCc1ccccc1	-0.28	/	-1	28	/	-4*	0.0059	0.0048	0.024*	0.0078	?	0.01
CCCCn1c(SC(C)C(=O)NCC2CCCO2)nc2cc(C(=O)OC)ccc2c1=O (centres undefined)	/	/	8	/	/	/	/	/	/	/	/	/
